Data published in the RNAGym collection of RNA variant scans (doi:10.1126/science.aae0568).
Fewer inactive variants are shown than the library holds.

B1: tRNA (parent)
chain: GUUCCGUUGGCGUAAUGGUAACGCGUCUCCCUCCUAAGGAGAAGACUGCGGGUUCGAGUCCCGUACGGAACG

Variants of: B1
Assay: yeast fitness relative to wild type (ratio to wild type); higher = fitter; tRNA-Arg(CCU), competitive growth, 37 C, YPD
Procedure, shortened: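 Variants of the tRNA-Arg(CCU) gene were chemically synthesised with a 3% per-site mutation rate across 69 sites and placed at the native genomic locus in Saccharomyces cerevisiae. Six parallel replicates of the pooled strains were competed in YPD at 37°C for 24 hours, and gene amplicons from the start and end populations were read by 100-nucleotide paired-end sequencing. Darwinian fitness relative to wild type was derived from changes in genotype frequencies. Genotypes required ≥ 100 starting reads, and estimates < 0.5 were set to 0.5.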

Variant	yeast fitness
A21U G50A	0.629
A21G G25C A69C	0.744
A21U C30A A69U	0.815
A21U A57U G68C	≤ 0.5
A21U C22A G38C A45U	≤ 0.5
A21G U35A A43U U59C	≤ 0.5
A21U C30G G41A A43C C55A	≤ 0.5
A21G G39C C62U	≤ 0.5
A21U C24A A69C	≤ 0.5
A21U C24A A69G	≤ 0.5
A21U C24U C27A A37C A40U C49G	≤ 0.5
A21G U26C C29U G56C A69U	≤ 0.5
A21U A40G C49G	≤ 0.5
A21U A36G A40C A69U	≤ 0.5
A21U U28G A69C	0.529
A21U U54C C55G C60A C61G C66G	≤ 0.5
A21G G41C A45U	0.546
A21U U54A A70G	0.565
A21U A42G C55U	0.601
C22A A36U	0.586
A21U U64G	0.709
A21U G41C	0.715
A21U G41A	0.727
A21U A36G A43U U64A	≤ 0.5

Variant	yeast fitness
A21G G51U G58A	0.777
A21U C46A	0.767
A21U C46U	0.86
C22A A37U C66U	≤ 0.5
A21G U35C G63C	0.536
A21U C49A G50C	≤ 0.5
A21G U35A	0.674
A21G U35C	0.728
A21U G41A A42C U59C A69U	≤ 0.5
A21U	0.861
A21U U32G U59C	0.732
A21U C33U G38A A45U U53A C62U G63C	≤ 0.5
A21U A40C A57C A70U	≤ 0.5
A21U C29G C31G A43U C60U	0.586
A21U G44C	0.769
A21U C33U A57U U59C	0.639
C22A A37C A69C	≤ 0.5
A21U C34U A42U U64A G68U	0.659
A21G G23A G52C	≤ 0.5
A21U C33G G41C	≤ 0.5
A21U C31U	0.717
A21G G39C	0.732
A21U C49G A69C	≤ 0.5
A21U G51A	0.751

Variant	yeast fitness
A21U G51C	≤ 0.5
A21G G23A G52C C61U	≤ 0.5
A21G G41C	0.997
A21U A70G	0.786
A21U C22G C33U	0.572
A21U C34G U64A	≤ 0.5
A21U C24A A45U C62U	≤ 0.5
A21U C34G G68A	≤ 0.5
A21U C22G G51C	≤ 0.5
A21U C22U U32A G39A G51A A65U	≤ 0.5
A21U G56C U64C	≤ 0.5
A21G U35A C55U A65G	≤ 0.5
A21U C24U C66U	≤ 0.5
A21U C22U A37G G44A A45C C46A C55U U59G U64C	≤ 0.5
A21U A57U C61G	≤ 0.5
A21U U26A C30G A36C A57G	≤ 0.5
A21U C29G G58C	0.502
A21U C29G G58A	≤ 0.5
A21U G58A	0.721
A21U C22G C33U G68A	≤ 0.5
A21G G23C	0.676
C22A A37G C60G U64G	≤ 0.5
A21U A36G U47C U59A	0.729
A21U A36G A45C	0.581

Variant	yeast fitness
C22A A36U G68C	≤ 0.5
A21G G48C C61G C62A C66U	≤ 0.5
A21U C33U U59A	≤ 0.5
A21U C29G C31G A43U	0.574
A21U U64G A69G	≤ 0.5
A21U C27G A45C	≤ 0.5
A21G U59A	0.835
A21U C31U U54G	≤ 0.5
A21U U32G	0.808
A21U U32A	0.643
A21U C22U C30G C55A	≤ 0.5
A21U C29G C31G A43U G58A U59C	≤ 0.5
A21U C33U C49A C55U	≤ 0.5
A21U C29U A69G	≤ 0.5
A21U A40C G56A	≤ 0.5
A21U A40G G67A	0.553
A21G U32G G41C	≤ 0.5
A21G G41A A42C A57C A69G	0.686
A21U C24U C27A A37C A40U G67C	0.54
A21U C22U A36G C49A	≤ 0.5
A21U A40G	0.633
A21U C27A G50C G52C G67C	≤ 0.5
A21U C22U C49A G67A	≤ 0.5
A21G G25C C29A C55G G68C	≤ 0.5

Variant	yeast fitness
A21G G52A A57U G67C	≤ 0.5
A21U U26C	0.657
A21G U32C	1.03
A21G G51A	0.836
A21G G51C	0.647
A21U C27G A43U	≤ 0.5
A21U A45U G67C	0.598
A21U G23C C24U	0.658
A21U A40U A70U	0.657
A21G U47A G48A A65U	≤ 0.5
A21U G56C	0.579
A21U C55U A65C	≤ 0.5
A21U C27U A37U C60G	≤ 0.5
A21U C22U C49A	0.56
A21U C30G A70U	0.677
A21U G38A	0.682
A21U C22U U32A C49G	≤ 0.5
A21U G25A A69C	0.605
A21U G52A	0.566
A21U C27G C30A G67A	≤ 0.5
A21G U47C A65C	0.63
A21U A40C U59C C62U G67U	≤ 0.5
A21U C29U A37U C66U	≤ 0.5
A21U U26G G50C	0.586

Variant	yeast fitness
A21G G38A	0.881
A21U G25A G68U	0.547
A21U C22U C55U	≤ 0.5
A21U G41A U54C	0.723
A21G U28A C30U C62A	0.744
A21U A42C	0.741
A21U A40U A69C	0.574
A21U C55U G56A	0.567
A21U C24A C27A U32C U64A	≤ 0.5
A21G G23A C31U	0.528
A21U C34G G39A C55U	≤ 0.5
A21U A42G C60A	≤ 0.5
A21U G23A U64C G67A	0.568
A21U C24U	0.703
A21U C24G	≤ 0.5
A21U C24A	0.578
A21G G39A G63A A70G	0.619
A21U A36U A45U A65U A70U	0.624
A21U A36C A45C G48A C55A	≤ 0.5
A21U C27G C33U C34A C61U	≤ 0.5
A21U A43U G63A	≤ 0.5
A21U A57C G67A	0.556
A21G U28A	0.81
A21G U28C	0.991

Variant	yeast fitness
A21U C33A C34G G51C	≤ 0.5
A21U C34U A45G G50A	≤ 0.5
A21G G23A C31U G63C A69U	≤ 0.5
A21U U32G C55A U59C	≤ 0.5
A21U C31G C33G C60A	0.543
A21U G48A A57U	0.714
A21U C49A	≤ 0.5
A21U C30U U32A	≤ 0.5
A21U C34G G39A A57G C61U	≤ 0.5
A21U A40C G58C A65C C66G	0.523
A21G U53A A57U	0.516
A21U C31U G52A	0.602
A21U U28G U59G	0.609
C22A A37C	0.641
C22A A37G	0.823
A21U C55U	0.607
A21U C29A A36G G58A C66U	≤ 0.5
A21U U54A	0.533
A21U C27G A40G	≤ 0.5
A21U U32G U59C G68A	≤ 0.5
A21U A45C	0.913
A21G G25C A65G	0.751
A21U A36C G56C	≤ 0.5
